Results published in ChEMBL document CHEMBL4811244, “Design and synthesis of 1H-pyrazolo[3,4-b]pyridines targeting mitogen-activated protein kinase kinase 4 (MKK4) - A promising target for liver regeneration” (Eur J Med Chem, 2021).

Key:
[1] = target: T1, Dual specificity mitogen-activated protein kinase kinase 7 (Homo sapiens) (UniProt O14733); assay: Binding affinity to wild-type human full length MKK7 (M1 to R419 residues) expressed in mammalian expression system assessed as residual binding level at 100 nM by Kinomescan method relative to control
T1 sequence (whole entry): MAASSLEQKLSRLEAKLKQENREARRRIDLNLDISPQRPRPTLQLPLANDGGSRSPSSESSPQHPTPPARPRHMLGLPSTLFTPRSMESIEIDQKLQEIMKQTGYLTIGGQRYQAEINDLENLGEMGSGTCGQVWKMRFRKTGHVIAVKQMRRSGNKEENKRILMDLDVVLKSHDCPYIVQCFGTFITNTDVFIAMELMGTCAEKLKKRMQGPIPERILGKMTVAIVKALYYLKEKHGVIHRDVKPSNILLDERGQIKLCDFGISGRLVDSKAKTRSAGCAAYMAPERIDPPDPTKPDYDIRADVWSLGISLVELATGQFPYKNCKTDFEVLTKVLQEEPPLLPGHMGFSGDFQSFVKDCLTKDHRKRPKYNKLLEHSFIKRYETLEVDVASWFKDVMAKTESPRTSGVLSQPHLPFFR

[2] = target: T2, Dual specificity mitogen-activated protein kinase kinase 7 (Homo sapiens, UniProt O14733); assay: Binding affinity to wild-type human full length MKK7 (M1 to R419 residues) expressed in mammalian expression system by Kinomescan method
T2 sequence (O14733 whole entry): T1 sequence (whole entry)
Outline: (§1)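 Dissociation constants (Kd, nM) were determined by KINOMEscan competition-binding assay, in duplicate.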

[3] = target: Mitogen-activated protein kinase 8 (Homo sapiens, UniProt P45983); assay: Binding affinity to wild-type human full length JNK1 (M1 to Q384 residues) expressed in mammalian expression system by Kinomescan method
[4] = target: T3, Mitogen-activated protein kinase kinase kinase 20 (Homo sapiens, UniProt Q9NYL2); assay: Binding affinity to wild-type human partial length ZAK (M1 to L331 residues) expressed in bacterial expression system by Kinomescan method; outline: as §1
Target sequence in this assay (Q9NYL2 whole entry, the tested form may be a part): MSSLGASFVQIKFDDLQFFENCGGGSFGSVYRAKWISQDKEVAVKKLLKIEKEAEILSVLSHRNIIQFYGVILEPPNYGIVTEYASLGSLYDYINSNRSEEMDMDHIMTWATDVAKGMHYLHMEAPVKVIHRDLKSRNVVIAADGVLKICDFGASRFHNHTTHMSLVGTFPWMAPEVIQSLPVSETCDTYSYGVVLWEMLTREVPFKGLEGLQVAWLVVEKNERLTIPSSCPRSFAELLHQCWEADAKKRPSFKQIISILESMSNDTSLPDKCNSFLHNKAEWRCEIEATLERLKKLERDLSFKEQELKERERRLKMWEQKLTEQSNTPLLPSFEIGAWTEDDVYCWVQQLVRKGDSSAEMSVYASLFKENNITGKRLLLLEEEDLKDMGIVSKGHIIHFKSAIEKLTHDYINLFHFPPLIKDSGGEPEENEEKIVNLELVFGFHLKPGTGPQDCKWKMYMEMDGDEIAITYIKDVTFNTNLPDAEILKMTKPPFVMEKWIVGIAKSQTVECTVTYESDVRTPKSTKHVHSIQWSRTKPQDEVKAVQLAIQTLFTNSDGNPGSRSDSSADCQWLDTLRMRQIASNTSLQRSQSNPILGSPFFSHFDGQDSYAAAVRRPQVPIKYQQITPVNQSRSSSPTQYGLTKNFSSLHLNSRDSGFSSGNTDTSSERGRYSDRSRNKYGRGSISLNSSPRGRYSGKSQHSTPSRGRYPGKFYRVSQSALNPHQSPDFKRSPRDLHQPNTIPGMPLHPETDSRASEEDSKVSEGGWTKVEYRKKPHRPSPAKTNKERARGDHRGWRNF

[5] = target: T4, Mitogen-activated protein kinase kinase kinase kinase 5 (Homo sapiens, UniProt Q9Y4K4); assay: Binding affinity to wild-type human partial length MAP4K5 (M1 to P297 residues) expressed in bacterial expression system assessed as residual binding level at 100 nM by Kinomescan method relative to control
Target sequence in this assay (Q9Y4K4 whole entry, looked up, the tested form may be a part): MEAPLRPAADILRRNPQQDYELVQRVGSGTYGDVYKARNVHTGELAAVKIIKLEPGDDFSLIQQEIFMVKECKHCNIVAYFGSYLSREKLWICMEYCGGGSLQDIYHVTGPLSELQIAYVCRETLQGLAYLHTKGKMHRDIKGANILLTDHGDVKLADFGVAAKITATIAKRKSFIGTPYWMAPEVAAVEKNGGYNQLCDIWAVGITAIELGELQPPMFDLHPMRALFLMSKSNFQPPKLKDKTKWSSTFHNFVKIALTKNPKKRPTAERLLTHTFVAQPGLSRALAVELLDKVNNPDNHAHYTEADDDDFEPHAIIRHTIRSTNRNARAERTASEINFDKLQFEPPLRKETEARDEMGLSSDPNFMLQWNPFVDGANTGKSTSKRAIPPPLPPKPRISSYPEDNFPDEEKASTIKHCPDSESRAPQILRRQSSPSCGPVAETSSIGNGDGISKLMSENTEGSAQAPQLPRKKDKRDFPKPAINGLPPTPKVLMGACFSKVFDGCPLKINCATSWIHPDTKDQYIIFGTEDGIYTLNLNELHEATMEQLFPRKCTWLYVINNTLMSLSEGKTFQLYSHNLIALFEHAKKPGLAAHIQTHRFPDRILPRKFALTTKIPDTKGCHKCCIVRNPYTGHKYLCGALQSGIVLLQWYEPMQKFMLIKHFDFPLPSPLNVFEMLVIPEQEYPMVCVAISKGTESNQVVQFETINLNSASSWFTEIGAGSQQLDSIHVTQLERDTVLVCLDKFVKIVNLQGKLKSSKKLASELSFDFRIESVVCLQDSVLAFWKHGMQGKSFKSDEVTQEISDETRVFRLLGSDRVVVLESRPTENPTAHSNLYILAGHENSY

[6] = target: T4, Mitogen-activated protein kinase kinase kinase kinase 5; assay: Binding affinity to wild-type human partial length MAP4K5 (M1 to P297 residues) expressed in bacterial expression system by Kinomescan method; outline: as §1
Target sequence in this assay (Q9Y4K4 whole entry, the tested form may be a part): as the sequence (Q9Y4K4 whole entry, looked up, the tested form may be a part) above

[7] = target: T3, Mitogen-activated protein kinase kinase kinase 20; assay: Binding affinity to wild-type human partial length ZAK (M1 to L331 residues) expressed in bacterial expression system assessed as residual binding level at 100 nM by Kinomescan method relative to control
Target sequence in this assay (Q9NYL2 2-800 limits assumed): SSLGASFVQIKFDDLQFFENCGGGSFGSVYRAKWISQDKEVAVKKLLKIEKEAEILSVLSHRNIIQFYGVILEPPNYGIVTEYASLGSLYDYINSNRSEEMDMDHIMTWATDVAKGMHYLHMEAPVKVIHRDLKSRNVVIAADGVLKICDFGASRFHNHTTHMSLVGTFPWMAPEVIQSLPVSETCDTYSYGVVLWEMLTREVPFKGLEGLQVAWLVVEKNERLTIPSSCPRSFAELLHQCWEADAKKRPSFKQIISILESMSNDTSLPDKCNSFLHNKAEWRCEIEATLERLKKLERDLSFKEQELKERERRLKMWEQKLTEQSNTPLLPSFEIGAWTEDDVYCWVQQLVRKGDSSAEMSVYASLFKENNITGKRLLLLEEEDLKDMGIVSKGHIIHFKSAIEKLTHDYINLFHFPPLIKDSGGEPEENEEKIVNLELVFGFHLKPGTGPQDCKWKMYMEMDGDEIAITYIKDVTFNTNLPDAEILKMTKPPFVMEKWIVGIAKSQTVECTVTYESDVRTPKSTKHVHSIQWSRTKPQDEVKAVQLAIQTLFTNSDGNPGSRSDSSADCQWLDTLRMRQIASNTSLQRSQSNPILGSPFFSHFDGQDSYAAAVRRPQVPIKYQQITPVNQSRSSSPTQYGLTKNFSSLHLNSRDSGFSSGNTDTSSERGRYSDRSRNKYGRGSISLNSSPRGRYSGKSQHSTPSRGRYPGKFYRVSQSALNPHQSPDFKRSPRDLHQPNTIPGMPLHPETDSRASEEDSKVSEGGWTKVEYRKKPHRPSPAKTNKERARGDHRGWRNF

[8] = target: Serine/threonine-protein kinase B-raf (Homo sapiens, UniProt P15056); assay: Binding affinity to wild-type human partial length BRAF (S429 to E741 residues) expressed in mammalian expression system by Kinomescan method
Serine/threonine-protein kinase B-raf, sequence (P15056 whole entry, the tested form may be a part): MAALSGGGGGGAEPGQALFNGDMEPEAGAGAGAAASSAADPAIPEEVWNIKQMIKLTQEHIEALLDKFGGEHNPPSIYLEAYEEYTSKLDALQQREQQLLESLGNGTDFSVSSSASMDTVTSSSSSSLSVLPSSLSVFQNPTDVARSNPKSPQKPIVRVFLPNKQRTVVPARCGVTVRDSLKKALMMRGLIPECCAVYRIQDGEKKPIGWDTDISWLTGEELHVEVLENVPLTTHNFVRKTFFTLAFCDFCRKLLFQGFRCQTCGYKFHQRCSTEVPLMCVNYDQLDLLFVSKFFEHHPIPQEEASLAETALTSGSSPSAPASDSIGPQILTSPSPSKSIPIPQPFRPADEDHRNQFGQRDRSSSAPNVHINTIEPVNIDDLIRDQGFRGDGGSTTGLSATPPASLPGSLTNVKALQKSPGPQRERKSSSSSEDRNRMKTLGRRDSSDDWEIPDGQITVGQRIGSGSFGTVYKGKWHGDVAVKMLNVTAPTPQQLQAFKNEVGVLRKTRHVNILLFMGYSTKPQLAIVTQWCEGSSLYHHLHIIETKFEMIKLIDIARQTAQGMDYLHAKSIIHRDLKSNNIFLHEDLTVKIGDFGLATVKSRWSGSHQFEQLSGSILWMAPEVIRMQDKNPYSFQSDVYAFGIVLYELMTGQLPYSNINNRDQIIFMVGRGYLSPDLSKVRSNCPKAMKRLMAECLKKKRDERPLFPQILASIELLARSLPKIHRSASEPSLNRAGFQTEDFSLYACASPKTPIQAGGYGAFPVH

Mitogen-activated protein kinase 8, sequence (P45983 whole entry, the tested form may be a part): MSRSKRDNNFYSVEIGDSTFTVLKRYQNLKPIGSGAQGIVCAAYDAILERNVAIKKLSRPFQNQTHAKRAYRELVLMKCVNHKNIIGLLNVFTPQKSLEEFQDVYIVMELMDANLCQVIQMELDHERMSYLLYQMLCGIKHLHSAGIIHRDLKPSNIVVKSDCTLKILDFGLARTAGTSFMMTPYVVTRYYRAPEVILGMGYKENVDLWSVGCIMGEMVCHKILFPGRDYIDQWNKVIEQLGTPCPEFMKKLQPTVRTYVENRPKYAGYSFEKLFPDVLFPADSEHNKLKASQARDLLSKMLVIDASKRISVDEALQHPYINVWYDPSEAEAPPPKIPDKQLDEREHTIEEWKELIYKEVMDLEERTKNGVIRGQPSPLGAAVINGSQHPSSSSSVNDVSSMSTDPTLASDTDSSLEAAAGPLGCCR

Activity [1]: 100%
Kd [2]: 5 µM
Kd [3]: 0.14 µM
Kd [4]: 0.0095 µM
Activity [5]: 1.4%
Kd [6]: 0.0058 µM
Activity [7]: 1.8%
Kd [8]: 0.61 µM
SMILES: Nc1ccc(-c2cnc3[nH]nc(C(=O)c4c(F)ccc(NS(=O)(=O)Cc5ccccc5)c4F)c3c2)cc1
